According to ChEMBL document CHEMBL5303300, “EUbOPEN Chemogenomics Library - Multiplex” (2023):
Values joined by “and” are separate entries in the source; they are usually repeats but may differ in a detail not shown here. Equal values may be shown once.

Test system: U2OS
Test: Multiplex assay against U2OS
Format: toxicity, cell-based
Conditions: human, number of replicates 2
How it was run: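 Per cents of healthy-nucleus cells form the tubulin, mitochondrial-mass and membrane-permeability phenotype values. Live cells were stained at seeding with Hoechst33342, BioTracker Green Microtubule Cytoskeleton Dye, MitoTracker Red and Annexin V Alexa Fluor 680. After compound addition they were imaged on a CQ1 microscope at 37°C and 5% CO2, and CellPathfinder machine-learning gating split them into Hoechst high-intensity objects or normal cells, normal cells into healthy, pyknosed or fragmented nuclei, and pyknosed cells into mitotic or apoptotic.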

[1] = 12 h, 1 µM, compound concentration 1 uM
[2] = 12 h, 10 µM, compound concentration 10 uM
[3] = 24 h, 1 µM, compound concentration 1 uM
[4] = 24 h, 10 µM, compound concentration 10 uM
[5] = 48 h, 1 µM, compound concentration 1 uM
[6] = 48 h, 10 µM, compound concentration 10 uM

CC(C)S(=O)(=O)c1ccccc1Nc1nc(N[C@@H]2CCCN(CCCCCCCNC(=O)COc3cccc4c3C(=O)N(C3CCC(=O)NC3=O)C4=O)C2)ncc1Cl (stereo partly drawn)
Population Apoptotic (%) [1]: 82% and 80%
Population Fragmented Nuclei (%) [1]: 14% and 8%
Population Healthy Nuclei (%) [1]: 43% and 61%
Population Hoechst High Intensity Objects (%) [1]: 0% and 1%
Population Membrane Permeable-Phenotype (%) [1]: 5%
Population Mitochondria Different-Phenotype (%) [1]: 5% and 6%
Population Mitotic Cells (%) [1]: 17% and 19%
Population Normal (%) [1]: 100% and 98%
Population Pyknosed Nuclei (%) [1]: 41% and 30%
Population Tubulin-Different-Phenotype (%) [1]: 66% and 62%
Population Apoptotic (%) [2]: 85% and 81%
Population Fragmented Nuclei (%) [2]: 11% and 7%
Population Healthy Nuclei (%) [2]: 38% and 61%
Population Hoechst High Intensity Objects (%) [2]: 0% and 5%
Population Membrane Permeable-Phenotype (%) [2]: 81% and 57%
Population Mitochondria Different-Phenotype (%) [2]: 62% and 55%
Population Mitotic Cells (%) [2]: 14% and 18%
Population Normal (%) [2]: 100% and 94%
Population Pyknosed Nuclei (%) [2]: 50% and 31%
Population Tubulin-Different-Phenotype (%) [2]: 100% and 96%
Population Apoptotic (%) [3]: 83% and 87%
Population Fragmented Nuclei (%) [3]: 24% and 14%
Population Healthy Nuclei (%) [3]: 22% and 41%
Population Hoechst High Intensity Objects (%) [3]: 0% and 2%
Population Membrane Permeable-Phenotype (%) [3]: 0% and 5%
Population Mitochondria Different-Phenotype (%) [3]: 0% and 6%
Population Mitotic Cells (%) [3]: 16% and 12%
Population Normal (%) [3]: 100% and 97%
Population Pyknosed Nuclei (%) [3]: 53% and 44%
Population Tubulin-Different-Phenotype (%) [3]: 70% and 87%
Population Apoptotic (%) [4]: 93% and 89%
Population Fragmented Nuclei (%) [4]: 21% and 10%
Population Healthy Nuclei (%) [4]: 19% and 31%
Population Hoechst High Intensity Objects (%) [4]: 0% and 8%
Population Membrane Permeable-Phenotype (%) [4]: 0% and 25%
Population Mitotic Cells (%) [4]: 6% and 10%
Population Normal (%) [4]: 100% and 91%
Population Pyknosed Nuclei (%) [4]: 59% and 58%
Population Tubulin-Different-Phenotype (%) [4]: 40% and 55%
Population Apoptotic (%) [5]: 96% and 95%
Population Healthy Nuclei (%) [5]: 22% and 28%
Population Hoechst High Intensity Objects (%) [5]: 2% and 3%
Population Mitotic Cells (%) [5]: 3% and 4%
Population Normal (%) [5]: 97% and 96%
Population Pyknosed Nuclei (%) [5]: 54% and 63%
Population Tubulin-Different-Phenotype (%) [5]: 90% and 85%
Population Apoptotic (%) [6]: 90% and 97%
Population Fragmented Nuclei (%) [6]: 8% and 22%
Population Healthy Nuclei (%) [6]: 12% and 0%
Population Hoechst High Intensity Objects (%) [6]: 9% and 2%
Population Mitotic Cells (%) [6]: 9% and 2%
Population Normal (%) [6]: 90% and 97%
Population Pyknosed Nuclei (%) [6]: 79% and 77%
